# Tests used:
# Pseudomonas aeruginosa = assay: In Vitro minimal inhibitory concentration against Pseudomonas aeruginosa (1101-75); type: functional
# Summary of the method: (§1)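 Serial broth dilution in heart infusion broth. Inoculum was a 10^-4 dilution of an overnight culture. Seeded antibiotic-containing tubes were incubated 37 °C for 20 h. […] Values are the average of triplicate determinations.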
# Klebsiella pneumoniae = assay: In Vitro minimal inhibitory concentration against Klebsiella pneumoniae (NCTC 418); type: functional; summary of the method: as §1
# Staphylococcus aureus = assay: In Vitro minimal inhibitory concentration against Staphylococcus aureus (FDA 209P); type: functional; summary of the method: as §1
# Salmonella typhi = assay: In Vitro minimal inhibitory concentration against Salmonella typhi (O-901); type: functional, Salmonella enterica subsp. enterica serovar Typhi; conditions: Salmonella enterica
# Summary of the method: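 Serial broth dilution MIC. Inoculum: overnight culture diluted 10^-4 in heart infusion broth. Seeded antibiotic-containing broth tubes incubated 20 h at 37 °C. MIC is the lowest concentration preventing visible growth. Concentrations tested up to 128 μg/mL. Values are the average of triplicate determinations.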
# Escherichia coli = assay: In Vitro minimal inhibitory concentration against Escherichia coli (ATCC 39188); type: functional; summary of the method: as §1
SMILES,MIC (Pseudomonas aeruginosa),MIC (Klebsiella pneumoniae),MIC (Staphylococcus aureus),MIC (Salmonella typhi),MIC (Escherichia coli)
O=C(Cc1ccccc1)N[C@@H]1C(=O)N2C(C(=O)O)=C(OS(=O)(=O)C(F)(F)F)NC[C@H]12 (racemic),1.15 µg/mL,0.24 µg/mL,0.01 µg/mL,0.68 µg/mL,0.09 µg/mL
CS(=O)(=O)C1=C(O)NC[C@@H]2[C@H](NC(=O)Cc3ccccc3)C(=O)N12 (racemic),> 128 µg/mL,> 128 µg/mL,> 128 µg/mL,> 128 µg/mL,> 128 µg/mL
CS(=O)(=O)OC1=C(C(=O)OCc2ccccc2)N2C(=O)[C@@H](NC(=O)Cc3ccccc3)[C@H]2CN1 (racemic),> 128 µg/mL,> 128 µg/mL,> 128 µg/mL,> 128 µg/mL,> 128 µg/mL
CC1(C)S[C@@H]2[C@H](NC(=O)Cc3ccccc3)C(=O)N2[C@H]1C(=O)O [PENICILLIN G],> 128 µg/mL,> 128 µg/mL,0.4 µg/mL,> 128 µg/mL,2.3 µg/mL
CS(=O)(=O)C1(C(=O)O)C(=O)NC[C@@H]2[C@H](NC(=O)Cc3ccccc3)C(=O)N21 (stereo not given in full),120 µg/mL,51 µg/mL,48.5 µg/mL,65.3 µg/mL,97.2 µg/mL
O=C(Cc1ccccc1)N[C@@H]1C(=O)N2C(C(=O)O)=C(O)NC[C@H]12 (racemic),> 128 µg/mL,> 128 µg/mL,29.5 µg/mL,> 128 µg/mL,94.7 µg/mL
CC1=C(C(=O)O)N2C(=O)[C@@H](NC(=O)Cc3ccccc3)[C@H]2SC1,100 µg/mL,2.98 µg/mL,0.64 µg/mL,24.5 µg/mL,13.1 µg/mL
O=C(Cc1ccccc1)N[C@@H]1C(=O)N2C(C(=O)OCc3ccccc3)=C(OS(=O)(=O)C(F)(F)F)NC[C@H]12 (racemic),> 128 µg/mL,> 128 µg/mL,> 128 µg/mL,> 128 µg/mL,> 128 µg/mL
CO/N=C(\C(=O)N[C@@H]1C(=O)N2C(C(=O)O)=C(COC(C)=O)CS[C@H]12)c1csc(N)n1 [CEFOTAXIME],62.4 µg/mL,10.2 µg/mL,0.08 µg/mL,20.3 µg/mL,0.25 µg/mL
CS(=O)(=O)OC1=C(C(=O)O)N2C(=O)[C@@H](NC(=O)Cc3ccccc3)[C@H]2CN1 (racemic),4.38 µg/mL,0.68 µg/mL,0.07 µg/mL,1.2 µg/mL,0.95 µg/mL
